Laboratory results as given in ChEMBL document CHEMBL4396885, “Thioether-based 2-aminobenzamide derivatives: Novel HDAC inhibitors with potent in vitro and in vivo antitumor activity” (Eur J Med Chem, 2019).

Key:
[1] = Volume of distribution at steady state n ICR mouse at 4 mg/kg, iv after 0.08 to 24 hrs by LC-MS/MS analysis; assay type: ADME, organism-based; details: in vivo, read-out: Vdss
In short: (§1)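 Male ICR mice (29.7~37.4 g), single iv dose 4 mg/kg in DMSO:40% SBE-β-CD 20:80 (v/v). Retro-orbital blood at 0.08–24 h into EDTA-K2 tubes; plasma protein-precipitated with acetonitrile containing internal standards, analysed by LC-MS/MS; n=3 per time point; noncompartmental analysis.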

[2] = Half life in ICR mouse at 4 mg/kg, iv after 0.08 to 24 hrs by LC-MS/MS analysis; assay type: ADME, organism-based; details: in vivo; in short: as §1
[3] = Clearance in ICR mouse at 4 mg/kg, iv after 0.08 to 24 hrs by LC-MS/MS analysis; assay type: ADME, organism-based; details: in vivo; in short: as §1
A549 [4] = experiment: Induction of apoptosis in human A549 cells assessed as early apoptotic cells at 1 uM after 48 hrs by Annexin V-FITC/propidium iodide staining based flow cytometry (reference value: 1.19%); assay type: functional
In short: (§2)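 A549 seeded 4×10⁶ cells/well, dosed after 12 h with compound at various concentrations, harvested after 48 h. Resuspended in annexin-binding buffer, stained with Annexin V-FITC and propidium iodide for 15 min in the dark, analysed by flow cytometry; means of three separate experiments.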

A549 [5] = experiment: Cell cycle arrest in human A549 cells assessed as accumulation of cells at S phase at 2 uM after 48 hrs by propidium iodide staining-based flow cytometry (reference value: 12.83%); assay type: functional
HeLa [6] = experiment: Antiproliferative activity against human HeLa cells assessed as growth inhibition at 8 uM after 72 hrs by CCK-8 assay relative to control; assay type: functional; details: read-out: GI
A549 [7] = experiment: Cell cycle arrest in human A549 cells assessed as accumulation of cells at G0/G1 phase at 1 uM after 48 hrs by propidium iodide staining-based flow cytometry (reference value: 73.35%); assay type: functional
A549 [8] = experiment: Cell cycle arrest in human A549 cells assessed as accumulation of cells at G0/G1 phase at 2 uM after 48 hrs by propidium iodide staining-based flow cytometry (reference value: 73.35%); assay type: functional
A-375 [9] = experiment: Antiproliferative activity against human A375 cells assessed as growth inhibition at 2 uM after 72 hrs by CCK-8 assay relative to control; assay type: functional; details: A-375, 72 h, read-out: GI
A549 [10] = experiment: Cell cycle arrest in human A549 cells assessed as accumulation of cells at S phase at 1 uM after 48 hrs by propidium iodide staining-based flow cytometry (reference value: 12.83%); assay type: functional
A549 [11] = experiment: Cell cycle arrest in human A549 cells assessed as accumulation of cells at G0/G1 phase at 0.5 uM after 48 hrs by propidium iodide staining-based flow cytometry (reference value: 73.35%); assay type: functional
A-375 [12] = experiment: Antiproliferative activity against human A375 cells assessed as decrease in cell viability after 72 hrs by CCK-8 assay; assay type: functional, cell-based; details: A-375, 72 h
In short: (§3)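 Cells grown to 70–85% confluence (A375, A549, HCT116 in RPMI1640; HeLa, SMMC7721 in DMEM; 10% FBS, 37 °C, 5% CO2), seeded 4000/well, dosed after 12 h across a concentration range, incubated 72 h, then CCK-8 for 1 h; absorbance at 450 nm. IC50 as mean ± SD of three separate experiments.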

A549 [13] = experiment: Induction of apoptosis in human A549 cells assessed as necrotic cells at 2 uM after 48 hrs by Annexin V-FITC/propidium iodide staining based flow cytometry (reference value: 0.135%); assay type: functional; in short: as §2
A549 [14] = experiment: Induction of apoptosis in human A549 cells assessed as early apoptotic cells at 0.5 uM after 48 hrs by Annexin V-FITC/propidium iodide staining based flow cytometry (reference value: 1.19%); assay type: functional; in short: as §2
SMMC-7721 [15] = experiment: Antiproliferative activity against human SMMC7721 cells assessed as growth inhibition at 8 uM after 72 hrs by CCK-8 assay relative to control; assay type: functional; details: SMMC-7721, 72 h, read-out: GI
HCT-116 [16] = experiment: Antiproliferative activity against human HCT116 cells assessed as decrease in cell viability after 72 hrs by CCK-8 assay; assay type: functional, cell-based; details: HCT-116, 72 h; in short: as §3
HeLa [17] = experiment: Antiproliferative activity against human HeLa cells assessed as decrease in cell viability after 72 hrs by CCK-8 assay; assay type: functional, cell-based; in short: as §3
A549 [18] = experiment: Antiproliferative activity against human A549 cells assessed as growth inhibition at 2 uM after 72 hrs by CCK-8 assay relative to control; assay type: functional; details: A549, 72 h, read-out: GI
A549 [19] = experiment: Cell cycle arrest in human A549 cells assessed as accumulation of cells at G2/M phase at 0.5 uM after 48 hrs by propidium iodide staining-based flow cytometry (reference value: 13.62%); assay type: functional
A-375 [20] = experiment: Antiproliferative activity against human A375 cells assessed as growth inhibition at 8 uM after 72 hrs by CCK-8 assay relative to control; assay type: functional; details: A-375, 72 h, read-out: GI
A549 [21] = experiment: Cell cycle arrest in human A549 cells assessed as accumulation of cells at G2/M phase at 1 uM after 48 hrs by propidium iodide staining-based flow cytometry (reference value: 13.62%); assay type: functional
A549 [22] = experiment: Induction of apoptosis in human A549 cells assessed as necrotic cells at 0.5 uM after 48 hrs by Annexin V-FITC/propidium iodide staining based flow cytometry (reference value: 0.135%); assay type: functional; in short: as §2
A549 [23] = experiment: Induction of apoptosis in human A549 cells assessed as late apoptotic cells at 1 uM after 48 hrs by Annexin V-FITC/propidium iodide staining based flow cytometry (reference value: 0.637%); assay type: functional; in short: as §2
SMMC-7721 [24] = experiment: Antiproliferative activity against human SMMC7721 cells assessed as decrease in cell viability after 72 hrs by CCK-8 assay; assay type: functional, cell-based; details: SMMC-7721, 72 h; in short: as §3
HeLa [25] = experiment: Antiproliferative activity against human HeLa cells assessed as growth inhibition at 2 uM after 72 hrs by CCK-8 assay relative to control; assay type: functional; details: read-out: GI
HCT-116 [26] = experiment: Antiproliferative activity against human HCT116 cells assessed as growth inhibition at 8 uM after 72 hrs by CCK-8 assay relative to control; assay type: functional; details: HCT-116, 72 h, read-out: GI
A549 [27] = experiment: Cell cycle arrest in human A549 cells assessed as accumulation of cells at G2/M phase at 2 uM after 48 hrs by propidium iodide staining-based flow cytometry (reference value: 13.62%); assay type: functional
A549 [28] = experiment: Induction of apoptosis in human A549 cells assessed as early apoptotic cells at 2 uM after 48 hrs by Annexin V-FITC/propidium iodide staining based flow cytometry (reference value: 1.19%); assay type: functional; in short: as §2
A549 [29] = experiment: Induction of apoptosis in human A549 cells assessed as necrotic cells at 1 uM after 48 hrs by Annexin V-FITC/propidium iodide staining based flow cytometry (reference value: 0.135%); assay type: functional; in short: as §2
A549 [30] = experiment: Induction of apoptosis in human A549 cells assessed as late apoptotic cells at 2 uM after 48 hrs by Annexin V-FITC/propidium iodide staining based flow cytometry (reference value: 0.637%); assay type: functional; in short: as §2
A549 [31] = experiment: Cell cycle arrest in human A549 cells assessed as accumulation of cells at S phase at 0.5 uM after 48 hrs by propidium iodide staining-based flow cytometry (reference value: 12.83%); assay type: functional
HCT-116 [32] = experiment: Antiproliferative activity against human HCT116 cells assessed as growth inhibition at 2 uM after 72 hrs by CCK-8 assay relative to control; assay type: functional; details: HCT-116, 72 h, read-out: GI
A549 [33] = experiment: Induction of apoptosis in human A549 cells assessed as viable cells at 2 uM after 48 hrs by Annexin V-FITC/propidium iodide staining based flow cytometry (reference value: 98%); assay type: functional; details: A549, 48 h, read-out: Activity; in short: as §2
A549 [34] = experiment: Antiproliferative activity against human A549 cells assessed as decrease in cell viability after 72 hrs by CCK-8 assay; assay type: functional, cell-based; details: A549, 72 h; in short: as §3
SMMC-7721 [35] = experiment: Antiproliferative activity against human SMMC7721 cells assessed as growth inhibition at 2 uM after 72 hrs by CCK-8 assay relative to control; assay type: functional; details: SMMC-7721, 72 h, read-out: GI
A549 [36] = experiment: Induction of apoptosis in human A549 cells assessed as late apoptotic cells at 0.5 uM after 48 hrs by Annexin V-FITC/propidium iodide staining based flow cytometry (reference value: 0.637%); assay type: functional; in short: as §2
A549 [37] = experiment: Induction of apoptosis in human A549 cells assessed as viable cells at 0.5 uM after 48 hrs by Annexin V-FITC/propidium iodide staining based flow cytometry (reference value: 98%); assay type: functional; details: A549, 48 h, read-out: Activity; in short: as §2
A549 [38] = experiment: Antiproliferative activity against human A549 cells assessed as growth inhibition at 8 uM after 72 hrs by CCK-8 assay relative to control; assay type: functional; details: A549, 72 h, read-out: GI
A549 [39] = experiment: Induction of apoptosis in human A549 cells assessed as viable cells at 1 uM after 48 hrs by Annexin V-FITC/propidium iodide staining based flow cytometry (reference value: 98%); assay type: functional; details: A549, 48 h, read-out: Activity; in short: as §2

## Nc1ccccc1NC(=O)c1ccc(COc2ccc(F)cc2)cc1
[1]
  Vd: 2.33 L/kg
[2]
  half-life: 33.6 min
[3]
  clearance: 118 mL/min/kg

## Nc1ccc(F)cc1NC(=O)c1ccc(CNC(=O)/C=C/c2cccnc2)cc1
A549 [4]
  Activity: 1.01%
A549 [5]
  Activity: 9.43%
HeLa [6]
  inhibition of growth at 8 µM: 34.2%
A549 [7]
  Activity: 74.07%
A549 [8]
  Activity: 75.53%
A-375 [9]
  inhibition of growth at 2 µM: 56.5%
A549 [10]
  Activity: 7.26%
A549 [11]
  Activity: 75.24%
A-375 [12]
  IC50: 4.77 µM
A549 [13]
  Activity: 0.881%
A549 [14]
  Activity: 2.17%
SMMC-7721 [15]
  inhibition of growth at 8 µM: 71.7%
HCT-116 [16]
  IC50: 1.57 µM
HeLa [17]
  IC50: 3.42 µM
A549 [18]
  inhibition of growth at 2 µM: 21.9%
A549 [19]
  Activity: 17.79%
A-375 [20]
  inhibition of growth at 8 µM: 71.7%
A549 [21]
  Activity: 18.67%
A549 [22]
  Activity: 0.455%
A549 [23]
  Activity: 5.25%
SMMC-7721 [24]
  IC50: 8.63 µM
HeLa [25]
  inhibition of growth at 2 µM: 20.6%
HCT-116 [26]
  inhibition of growth at 8 µM: 87.4%
A549 [27]
  Activity: 15.04%
A549 [28]
  Activity: 3.97%
A549 [29]
  Activity: 4.71%
A549 [30]
  Activity: 4.14%
A549 [31]
  Activity: 6.97%
HCT-116 [32]
  inhibition of growth at 2 µM: 61.1%
A549 [33]
  viability at 2 µM: 91%
A549 [34]
  IC50: 6.81 µM
SMMC-7721 [35]
  inhibition of growth at 2 µM: 56.5%
A549 [36]
  Activity: 0.898%
A549 [37]
  viability at 0.5 µM: 96.5%
A549 [38]
  inhibition of growth at 8 µM: 85.6%
A549 [39]
  viability at 1 µM: 89%
